According to ChEMBL document CHEMBL1806357, “A regioselective synthesis of some new pyrazol-1'-ylpyrazolo[1,5-a]pyrimidines in aqueous medium and their evaluation as antimicrobial agents” (2011):
In brackets after ≈: the same amount, converted by molar mass.

How the values were obtained:
Assay type in all cases: functional
Escherichia coli [1] = assay: Antibacterial activity against Escherichia coli ATCC 8739 at 2 mg/ml after 24 hrs by agar-well diffusion technique; conditions: ATCC 8739, 24 h, read-out: DIZ
Procedure, shortened: (§1)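 Agar-well diffusion used MHA seeded with 24 h cultures at 0.5 McFarland (1 × 10^6 CFU/ml). 100 µl of compound (2 mg/ml in DMSO, filter-sterilized) went into each 6 mm well. Plates were incubated upright at 37 ± 1 °C for 24 h, and the inhibition zone diameter was measured in mm. DMSO was the negative control. Values are the mean of three replicates.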

Pseudomonas aeruginosa [2] = assay: Antibacterial activity against Pseudomonas aeruginosa ATCC 25668 at 2 mg/ml after 24 hrs by agar-well diffusion technique; conditions: ATCC 25668, 24 h, read-out: DIZ; procedure, shortened: as §1
Staphylococcus aureus [3] = assay: Antibacterial activity against Staphylococcus aureus ATCC 9144 at 2 mg/ml after 24 hrs by agar-well diffusion technique; conditions: ATCC 9144, 24 h, read-out: DIZ; procedure, shortened: as §1
Bacillus cereus [4] = assay: Antibacterial activity against Bacillus cereus ATCC 11778 at 2 mg/ml after 24 hrs by agar-well diffusion technique; conditions: ATCC 11778, 24 h, read-out: DIZ; procedure, shortened: as §1
Escherichia coli [5] = assay: Antibacterial activity against Escherichia coli ATCC 8739 after 24 hrs by broth microdilution method; conditions: ATCC 8739, 24 h
Pseudomonas aeruginosa [6] = assay: Antibacterial activity against Pseudomonas aeruginosa ATCC 25668 after 24 hrs by broth microdilution method; conditions: ATCC 25668, 24 h
Staphylococcus aureus [7] = assay: Antibacterial activity against Staphylococcus aureus ATCC 9144 after 24 hrs by broth microdilution method; conditions: ATCC 9144, 24 h
Bacillus cereus [8] = assay: Antibacterial activity against Bacillus cereus ATCC 11778 after 24 hrs by broth microdilution method; conditions: ATCC 11778, 24 h
Aspergillus terreus [9] = assay: Antifungal activity against Aspergillus terreus at 10 ug/ml after 7 days by poisoned food technique relative to control
Procedure, shortened: (§2)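 Poisoned food technique with soil-isolated fungi on PDA. Compound from a 1 mg/ml DMSO stock was added to molten agar at 40 ± 2 °C to give 10, 50, 100 or 200 µg/ml. A 6 mm mycelial disc from a 6-day culture was placed centrally, and plates were held at 28 ± 1 °C. Radial growth was measured after 7 days, and % inhibition was calculated against PDA/DMSO control, in triplicate.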

Aspergillus terreus [10] = assay: Antifungal activity against Aspergillus terreus at 50 ug/ml after 7 days by poisoned food technique relative to control; procedure, shortened: as §2
Aspergillus terreus [11] = assay: Antifungal activity against Aspergillus terreus at 100 ug/ml after 7 days by poisoned food technique relative to control; procedure, shortened: as §2
Aspergillus terreus [12] = assay: Antifungal activity against Aspergillus terreus at 200 ug/ml after 7 days by poisoned food technique relative to control; procedure, shortened: as §2
Alternaria alternata [13] = assay: Antifungal activity against Alternaria alternata at 10 ug/ml after 7 days by poisoned food technique relative to control; procedure, shortened: as §2
Alternaria alternata [14] = assay: Antifungal activity against Alternaria alternata at 50 ug/ml after 7 days by poisoned food technique relative to control; procedure, shortened: as §2
Alternaria alternata [15] = assay: Antifungal activity against Alternaria alternata at 100 ug/ml after 7 days by poisoned food technique relative to control; procedure, shortened: as §2
Alternaria alternata [16] = assay: Antifungal activity against Alternaria alternata at 200 ug/ml after 7 days by poisoned food technique relative to control; procedure, shortened: as §2
Fusarium oxysporum [17] = assay: Antifungal activity against Fusarium oxysporum at 10 ug/ml after 7 days by poisoned food technique relative to control; procedure, shortened: as §2
Fusarium oxysporum [18] = assay: Antifungal activity against Fusarium oxysporum at 50 ug/ml after 7 days by poisoned food technique relative to control; procedure, shortened: as §2
Fusarium oxysporum [19] = assay: Antifungal activity against Fusarium oxysporum at 100 ug/ml after 7 days by poisoned food technique relative to control; procedure, shortened: as §2
Fusarium oxysporum [20] = assay: Antifungal activity against Fusarium oxysporum at 200 ug/ml after 7 days by poisoned food technique relative to control; procedure, shortened: as §2
Helminthosporium [21] = assay: Antifungal activity against Helminthosporium sp. at 10 ug/ml after 7 days by poisoned food technique relative to control; procedure, shortened: as §2
Helminthosporium [22] = assay: Antifungal activity against Helminthosporium sp. at 50 ug/ml after 7 days by poisoned food technique relative to control; procedure, shortened: as §2
Helminthosporium [23] = assay: Antifungal activity against Helminthosporium sp. at 100 ug/ml after 7 days by poisoned food technique relative to control; procedure, shortened: as §2
Helminthosporium [24] = assay: Antifungal activity against Helminthosporium sp. at 200 ug/ml after 7 days by poisoned food technique relative to control; procedure, shortened: as §2
Helminthosporium [25] = assay: Antifungal activity against Helminthosporium sp. at 10 ug/ml after 7 days by poisoned food technique relative to 10 ug/ml mancozeb
Alternaria alternata [26] = assay: Antifungal activity against Alternaria alternata at 10 ug/ml after 7 days by poisoned food technique relative to 10 ug/ml mancozeb
Fusarium oxysporum [27] = assay: Antifungal activity against Fusarium oxysporum at 10 ug/ml after 7 days by poisoned food technique relative to 10 ug/ml mancozeb

Cc1cc(C)n2nc(-n3nc(C)cc3C)cc2n1
zone of inhibition at 2000 µg/mL (Escherichia coli [1]): 7 mm | zone of inhibition at 2000 µg/mL (Pseudomonas aeruginosa [2]): 7 mm | zone of inhibition at 2000 µg/mL (Staphylococcus aureus [3]): 7 mm | zone of inhibition at 2000 µg/mL (Bacillus cereus [4]): 7 mm | MIC (Escherichia coli [5]): > 400 µg/mL | MIC (Pseudomonas aeruginosa [6]): > 400 µg/mL | MIC (Staphylococcus aureus [7]): 400 µg/mL (≈ 1660 µM) | MIC (Bacillus cereus [8]): > 400 µg/mL | Activity (Aspergillus terreus [9]): 9.87% | Activity (Aspergillus terreus [10]): 33.7% | Activity (Aspergillus terreus [11]): 68.5% | Activity (Aspergillus terreus [12]): 73.2% | Activity (Alternaria alternata [13]): 47.5% | Activity (Alternaria alternata [14]): 69.5% | Activity (Alternaria alternata [15]): 71.6% | Activity (Alternaria alternata [16]): 73.1% | Activity (Fusarium oxysporum [17]): 56% | Activity (Fusarium oxysporum [18]): 67% | Activity (Fusarium oxysporum [19]): 67% | Activity (Fusarium oxysporum [20]): 71.9% | Activity (Helminthosporium [21]): 42.2% | Activity (Helminthosporium [22]): 66.6% | Activity (Helminthosporium [23]): 79.2% | Activity (Helminthosporium [24]): 79.2% | fold change (FC) (Helminthosporium [25]): 3.4 | fold change (FC) (Alternaria alternata [26]): 2.6 | fold change (FC) (Fusarium oxysporum [27]): 2
